Measurements reported in ChEMBL document CHEMBL3272284, “Drugs derived from cannabinoids. 6. Synthesis of cyclic analogues of dimethylheptylpyran” (1976).
Active and inactive are the calls of the source. The rule behind the calls is not given here.

Columns and labels:
Mus musculus [1] = assay: […] activity in mouse assessed as protection against audiogenic seizure up to 30 mg/kg, po; type: functional, organism-based; parameters: dose 30 mg/kg
Mus musculus [2] = assay: Central nervous system activity in mouse assessed as fighting at 10 mg/kg, po; type: functional, organism-based; parameters: dose 10 mg/kg
Rattus norvegicus [3] = assay: Antihypertensive activity in rat assessed as reduction of blood pressure at 10 mg/kg, po after 3 hrs; type: functional; parameters: scale not given: the % may be the effect or the level left
Method in brief: (§1)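 Cardiovascular screen in hypertensive rats. Compounds were given orally and blood pressure was measured after dosing, with readings taken at 3 h and over 24 h. Activity is expressed as percent decrease in blood pressure.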

Rattus norvegicus [4] = assay: Antidepressant activity in rat assessed as motor activity at 5 mg/kg, po; type: functional, organism-based; parameters: dose 5 mg/kg
Rattus norvegicus [5] = assay: Antihypertensive activity in po dosed rat assessed as reduction of blood pressure; type: functional, organism-based; method in brief: as §1
Rattus norvegicus [6] = assay: Antihypertensive activity in rat assessed as reduction of blood pressure at 10 mg/kg, po after 24 hrs; type: functional; parameters: scale not given: the % may be the effect or the level left; method in brief: as §1
Rattus norvegicus [7] = assay: Antihypertensive activity in rat assessed as reduction of blood pressure at 0.1 mg/kg, po; type: functional; parameters: scale not given: the % may be the effect or the level left; method in brief: as §1

Row | Compound | Activity (Mus musculus [1]) | Activity (Mus musculus [2]) | Activity (Rattus norvegicus [3]) [%] | Activity (Rattus norvegicus [4]) | Activity (Rattus norvegicus [5]) | Activity (Rattus norvegicus [6]) [%] | Activity (Rattus norvegicus [7]) [%]
1 | CCCCCC1Cc2c(cc(O)c3c2OC(C)(C)C2=C3CC(C)CC2)C1C (stereo not given) | inactive | inactive | 6 | inactive | – | – | –
2 | CCCCCC1Cc2c(cc3c(c2O)C2=C(CCC(C)C2)C(C)(C)O3)C1C (stereo not given) | inactive | inactive | – | inactive | inactive | – | –
3 | CCCCCC(C)C(C)c1cc(O)c2c(c1)OC(C)(C)C1=C2CC(C)CC1 (stereo not given) | – | – | – | – | – | 38 | 8
